# Compound activity as filed in PubChem BioAssay.
# Rows were chosen to be rich in hits. Some 3.6% of all compounds tested hit in one or more screens of this group.
# Yeast lifespan up = extends the lifespan of yeast. AID 775. 0.68% of 130,000 active. inhibition of the nicotinamide effect, % at 10 µM. S. cerevisiae growth with nicotinamide, OD615; deaD strain in restrictive glucose medium;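 active = inhibition above a set limit, placed 3 SD over the median of all compounds, cut at about 26% in these data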;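 note: 0% = nicotinamide-treated wells and 100% = cells grown without nicotinamide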
#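 Assay system: engineered S. cerevisiae DeaD replicative-lifespan strain, galactose-grown log-phase cells; Buffer or medium: CSMM-D glucose medium, restrictive; Probe or stimulus: nicotinamide 1.5 mM; Compound: single dose 10 µM compound, 0.25% DMSO; Schedule: 4 h preincubation then 48 h treatment at 30 °C; Technique: OD615 measurement.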
# Yeast growth inh = chemicals that inhibit yeast BB579 growth in restrictive medium (lifespan-shortening candidates). 0.51% of 140,000 active. inhibition, % at 10 µM. S. cerevisiae BB579 growth, OD615, 48 h;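 active = inhibition above a set limit, 3 SD over the mean compound inhibition, cut at about 44% in these data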
#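 Detection: OD615 turbidity measurement; Material: Saccharomyces cerevisiae DeaD strain BB579, replicative lifespan model yeast; Timing: 48 h exposure, 30 °C; Doses: single 10 µM dose; Medium: CSMM-D restrictive synthetic medium containing dextrose (glucose); Controls: amphotericin B at 10 µg/mL as positive control.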
# Measles CPE = protection of cells from measles virus; Measles virus-infected cells, CPE protection, absorbance; protection (pct of control), % at 4 µM; 1.5% of 140,000 active; AID 841; in the data active = protection mostly above about 24%, no sharp cut-off; inactive = mostly below about 26%
# RAM network inh = inhibitors of the yeast RAM network. S. cerevisiae dse1pr::URA3 reporter, 5-FOA growth OD615, 2 d; analog-sensitive cbk1-as2 kinase mutant strain. inhibition, % at 50 µM. 1.8% of 190,000 active. AID 868;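 active = inhibition above a set limit, 3 SD over mean compound inhibition, cut at about 8.4% in these data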;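 note: 0% = DMSO-only wells with no growth and 100% = 10 µM 1-NA-PP1 full growth; inhibition rescues growth on 5-FOA so higher OD means more RAM inhibition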
# An asterisk follows results filed as active; nt = not tested or not shown.
SMILES,Yeast lifespan up,Yeast growth inh,Measles CPE,RAM network inh
COc1ccc(C(=O)Nc2nc3c(s2)CCCC3)cc1S(=O)(=O)N1CCCc2ccccc21,-1,-36,36*,5
COc1ccc(C(=O)N2CCc3ccccc32)cc1,nt,-11,28*,2
COc1cccc(/C=C/C(=O)OCC(=O)NCc2ccc(Cl)cc2)c1,nt,nt,nt,4
O=C(c1ccccc1)c1cc([N+](=O)[O-])ccc1N1CCOCC1,7,-39,5,1
CC(=O)C1=C(C)N(Cc2ccccc2)C(=O)N[C@@H]1c1cccc(C(F)(F)F)c1,29*,-27,13,1
CCOC(=O)c1csc(NC(=O)c2ccc(S(=O)(=O)N(C)C)cc2)n1,-11,-26,15,2
CC(C)C(=O)N(c1ccc2oc(=O)sc2c1)S(=O)(=O)c1ccccc1,0,-42,19,11*
CCOC(=O)C(=CNc1ccc(C)cc1C)C(=O)OCC,-9,-34,37*,2
COc1cccc2sc(Nc3nc(-c4ccccn4)cs3)nc12,-4,88*,12,-1
Cc1cc(NC(=O)CSc2ccc(-c3nc4cc(C)c(C)cc4[nH]3)cn2)no1,-16,-44,6,10*
Cc1onc(-c2ccccc2)c1C(=O)OCC(=O)Nc1cc(S(=O)(=O)N2CCOCC2)ccc1Cl,nt,nt,nt,4
Cc1cc2ccccn2c1C(=O)c1cc([N+](=O)[O-])cc([N+](=O)[O-])c1,nt,nt,nt,3
CCOC(=O)C1=C(C)N(c2ccc(C)c(C)c2)C(=O)/C1=C\c1ccco1,-10,-19,7,11*
O=c1cc(N2CCCCC2)c(-c2ccccc2)nn1Cc1ccc(Cl)cc1Cl,-5,-58,43*,8
CCOc1ccc(-n2cc(C(=O)Nc3cccc(Cl)c3)c3cc(OC)c(OC)cc3c2=O)cc1,0,-36,7,8.9*
O=C(COc1cccnc1[N+](=O)[O-])Nc1ccc(S(=O)(=O)N2CCOCC2)cc1,nt,nt,nt,2
O=C(CN(C1CC1)S(=O)(=O)c1ccc(S(=O)(=O)NC2CCCCC2)cc1)Nc1ccccc1,-20,-18,3,2
Cc1cccc(/C(N)=N/OC(=O)c2ccc(F)cc2)c1,-10,95*,8,-1
c1ccc(OCc2noc(CN3CCC(C4CCCCC4)C3)n2)cc1 (configuration not stated),nt,nt,nt,1
CCOc1cc(/C=C(/C#N)c2nc3ccccc3[nH]2)ccc1OCc1ccc(C(=O)O)o1,-3,-49,16,9.1*
O=C(CN(c1ccc(Cl)cc1)S(=O)(=O)c1ccc(Cl)c([N+](=O)[O-])c1)NCCc1ccccc1,nt,nt,nt,8.4*
O=C(Nc1ccccc1SCC1CSc2nc3ccccc3c(=O)n21)c1ccccc1Cl (configuration not stated),-4,4,4,1
COC(=O)c1sccc1NC(=O)CN(C)NS(=O)(=O)c1ccc(Cl)cc1,-17,3,44*,3
CCOC(=O)C1CCCN(C(=O)c2cc(-c3ccc(C)cc3)nc3ccccc23)C1 (configuration not stated),nt,nt,nt,0
Cc1cc2c(c(=O)o1)C(c1cccs1)C(C#N)=C(N)O2 (configuration not stated),11,-7,11,0
SMILES,Yeast lifespan up,Yeast growth inh,Measles CPE,RAM network inh
Cc1ccc(C(=O)COc2ccccc2N2C(=O)c3ccccc3C2=O)cc1,1,-20,nt,8.8*
COCCn1c(-c2ccc(OC)cc2)cnc1SCC(=O)Nc1cccc2ccccc12,6,2,0,2
Cn1nc(C(=O)Nc2c(-c3ccccc3)nc3sccn23)c2ccccc2c1=O,2,-22,3,9.2*
Cc1ccc(OCc2nnc(SCC(=O)c3ccccc3)n2-c2ccccc2)cc1,nt,-35,11,9.4*
CCCCn1c(C)nc2c(=O)n(C)c(=O)[nH]c21,-13,-1,29*,0
COc1ccc(N2CCN(Cc3nc4ccccc4n3C)CC2)cc1,6,-21,37*,4
COc1ccc(-c2nc(NC(=O)c3ccc(OCC(=O)N4CCOCC4)c(OC)c3)sc2C)cc1,-1,-14,12,9.0*
ClC(Br)=C(n1cnc2ccccc21)n1cnc2ccccc21,41*,-53,10,0
NNC(=O)c1ccc(CSc2nc3ccccc3s2)cc1,nt,nt,nt,0
N#Cc1ccc(OCc2nnc(SCC(=O)c3ccccc3)n2-c2ccccc2)cc1,nt,7,21,1
COc1ncccc1-c1nnn(-c2ccc(Cl)c(Cl)c2)n1,nt,nt,nt,8.8*
COC(=O)CSc1ccc2nnc(-c3ccc(OC)c(OC)c3)n2n1,-1,-12,13,0
Oc1ccccc1/C=N/n1c2ccccc2c2ccccc21,-19,-14,6,9.7*
CCn1ncc(/C=N\NC(=O)Cc2ccc([N+](=O)[O-])cc2)c1C,1,-58,46*,3
N=C1C(c2nc3ccccc3s2)=C(O)CN1NC(=O)c1c[nH]c2ccccc12,nt,nt,nt,8.5*
O=C(Oc1cccc(C(=S)N2CCOCC2)c1)c1cc([N+](=O)[O-])cc([N+](=O)[O-])c1,nt,nt,nt,0
O=C(Nc1ccccc1)Nc1cc(Cl)cc(Cl)c1,-11,-18,63*,6
CNCc1ccccc1Sc1ccc(OC)c(OC)c1,-6,-11,40*,0
CCN(CC)C(=O)Cn1nnc(-c2ccc(S(C)(=O)=O)cc2)n1,nt,nt,nt,1
O=S(=O)(NC(=NCc1ccccc1)c1ccc(F)cc1)c1ccc(Cl)cc1,nt,nt,nt,3
COc1ccc(N2C(=O)CC2(C#N)c2ccc(OCc3ccccc3)cc2)cc1 (configuration not stated),5,-23,5,11*
CCCCCCN(C(=O)CCCCCN1C(=O)NC(c2ccc(Cl)cc2)C(C(=O)OCc2ccccc2)=C1C)C(C(=O)NCCCC)c1ccc(OCC(=O)OC)c(C(=O)OC)c1 (configuration not stated),6,-42,7,10*
Cc1ccc2nc(NC(=O)CSc3nnc(C)c(=O)n3N)sc2c1,1,-28,8,8.9*
COc1cc(CNc2ccc(CNc3ncn[nH]3)cc2)ccc1OCC(=O)NC(C)(C)C,1,-25,8,2
CCOC(=O)C(Cc1ccc(O)cc1)NC(=O)CNC(=O)C1CCCN1C(=O)OC(C)(C)C (configuration not stated),nt,nt,nt,2
SMILES,Yeast lifespan up,Yeast growth inh,Measles CPE,RAM network inh
N#Cc1c(NC(=O)c2ccccc2)sc2c1CCC2,-9,-35,2,4
S=C(Nc1ccc(N2CCOCC2)cc1)Nc1ccc2nc(-c3ccco3)c(-c3ccco3)nc2c1,37*,-94,3,3
CCOC(=O)c1sc(=S)n(-c2cc(F)ccc2F)c1N,-10,45*,2,0
O=C(/C=C/Sc1ccccc1)c1ccc(Cl)cc1,28*,-58,18,1
Cc1cccc(-n2c(C)cc(/C=C3\C(=N)N4N=C(CC(C)C)SC4=NC3=O)c2C)c1,4,-35,4,8
CCOC(=O)COc1ccc(C(=O)Nc2cccc(Cl)c2C)cc1,nt,nt,nt,2
COc1ccc2c(c1)SCCC2=O,-12,-10,34*,3
COc1cc(NC(=S)N2CCN(C(=O)C3CCCO3)CC2)c(OC)cc1Cl (configuration not stated),-2,-20,17,2
